From PubChem
The list is not random: actives were taken first. Their share in the collection is about 2.7%.
Yeast life ext – extends the lifespan of yeast | S. cerevisiae growth with nicotinamide, OD615; deaD strain in restrictive glucose medium | inhibition of the nicotinamide effect, % at 10 µM | 130,000 tested, 0.68% active | AID 775;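 active means inhibition above a set limit, placed 3 SD over the median of all compounds, cut at about 26% in these data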;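 further: 0% = nicotinamide-treated wells and 100% = cells grown without nicotinamide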
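Assay system: DeaD-strain S. cerevisiae. Medium: CSMM-D glucose medium, restrictive. Reagent: nicotinamide, 1.5 mM, co-present with compound. Compound: 10 µM single point, 0.25% DMSO. Schedule: culture preincubation 4 h, compound exposure 48 h, both 30 °C. Detection: absorbance at 615 nm.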
RAM inhibit – yeast RAM network inhibition | S. cerevisiae dse1pr::URA3 reporter, 5-FOA growth OD615, 2 d; analog-sensitive cbk1-as2 kinase mutant strain | inhibition, % at 50 µM | 190,000 tested, 1.8% active | AID 868;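 active means inhibition above a set limit, 3 SD over mean compound inhibition, cut at about 8.4% in these data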;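 further: 0% = DMSO-only wells with no growth and 100% = 10 µM 1-NA-PP1 full growth; inhibition rescues growth on 5-FOA so higher OD means more RAM inhibition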
Phagocyt inh – macrophage phagocytosis inhibition. J774A.1 macrophage IgG-bead phagocytosis, imaging. inhibition, % at 5 µM. 110,000 tested, 0.07% active. AID 1029;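 active means inhibition above the mean of the plate negative controls plus 5 SD, cut at about 13% in these data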;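 further: phagocytic index as fraction of beads internalized from green versus red external bead signal; plate controls were DMSO negative control for no effect and cytochalasin-D positive control for full effect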
Yeast growth inh – chemicals that inhibit yeast BB579 growth in restrictive medium (lifespan-shortening candidates); S. cerevisiae BB579 growth, OD615, 48 h; inhibition, % at 10 µM; 140,000 tested, 0.51% active; AID 804;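 active means inhibition above a set limit, 3 SD over the mean compound inhibition, cut at about 44% in these data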
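Test system: Saccharomyces cerevisiae DeaD strain BB579, replicative lifespan model yeast | Buffer or medium: Restrictive CSMM-D medium | Doses: One dose, 10 µM compound with 0.25% DMSO | Incubation: 48 h exposure, 30 °C | Detection: Culture absorbance at 615 nm | Control set: Amphotericin B at 10 µg/mL as positive control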
Active calls of the source: *.

`O=C(N/N=C/c1ccc([N+](=O)[O-])s1)c1cccnc1` gave Yeast life ext -3, RAM inhibit -2, Phagocyt inh -7 and Yeast growth inh -17.
For Cc1ccc2nc(/C(C#N)=N/O)[nH]c2c1 the results were Yeast life ext 11, RAM inhibit 2 and Yeast growth inh -24.
`O=C(Nc1cc(S(=O)(=O)N2CCOCC2)ccc1Cl)C(=O)c1c(-c2ccccc2)cc2ccccn12` gave Yeast life ext 5, RAM inhibit 2 and Yeast growth inh -30.
Screening CC(=O)c1cnc(Nc2nc(C)c3cccc(C)c3n2)nc1C returned Phagocyt inh -2.
For CC1CCN(c2nnc(N3CCC(C)CC3)c3ccccc23)CC1 the results were RAM inhibit 1.
Screening O=c1c2ccccc2cnn1Cc1n[nH]c(=S)n1-c1ccccc1Cl returned Yeast life ext 3, RAM inhibit 1, Phagocyt inh -6 and Yeast growth inh -8.
`O=Nc1c2nc3ccccc3n(O)c-2c2ccccc12` gave Yeast life ext -6, RAM inhibit 6, Phagocyt inh 0 and Yeast growth inh 64*.
Screening O=C(Nc1ccccc1C(=O)NCc1ccccc1)c1ccccc1Br returned Yeast life ext -11, RAM inhibit 1, Phagocyt inh -15 and Yeast growth inh -17.
Cc1cc(=O)[nH]c(/N=C(\N)Nc2ccc(SC(F)F)cc2)n1 was read as RAM inhibit 1.
Screening CCSc1ccc(-c2nn(-c3ccccc3)cc2/C=C(/C#N)C(=O)NC)cc1 returned Yeast life ext 3, RAM inhibit 4 and Yeast growth inh -19.
For O=[N+]([O-])c1cccc2ccc(/C=C/c3ccc(Cl)cc3)nc12 the results were Yeast life ext -2, RAM inhibit 6, Phagocyt inh -10 and Yeast growth inh -21.
CS(=O)(=O)c1ccc(Sc2nc3ccccc3[nH]2)c([N+](=O)[O-])c1 was read as Yeast life ext -18, RAM inhibit 2, Phagocyt inh 0 and Yeast growth inh -27.
`O=C(CCc1nnc(CCCCc2ccccc2)o1)NCc1cccc(F)c1` gave RAM inhibit 0.
Screening O=C(Cn1nc(-c2ccccc2)ccc1=O)Nc1ccc(N2CCN(C(=O)c3cccs3)CC2)cc1 returned RAM inhibit 4.
Screening COc1ccc2cc(C(=O)N/N=C/c3sc4ccccc4c3O)ccc2c1 returned Yeast life ext 8, RAM inhibit 4, Phagocyt inh -10 and Yeast growth inh -62.
For Cn1nc([N+](=O)[O-])nc1Oc1ccc(C(C)(C)C)cc1 the results were Yeast life ext 2, RAM inhibit 3, Phagocyt inh -2 and Yeast growth inh -2.
Screening Cc1cc(C=C2C(=O)c3ccccc3C2=O)c(C)n1-c1cccc(C(=O)O)c1 returned RAM inhibit 8.8*.
For O=[N+]([O-])c1cc(C2Nc3cccc4cccc(c34)N2)ccc1Cl the results were Yeast life ext -1, RAM inhibit 11*, Phagocyt inh -9 and Yeast growth inh -35.
COc1ccc(NC(=O)c2csc(Cc3ccc(Cl)cc3)n2)cc1 was read as RAM inhibit 11*.
Screening CC(C)(C)N/N=C/c1c(O)n(-c2ccc(Cl)cn2)c(=O)c2ccccc12 returned Yeast life ext 18, RAM inhibit 8.5*, Phagocyt inh -2 and Yeast growth inh -34.
Screening CCN(CC)S(=O)(=O)c1ccc(Cl)c(NC(=O)COc2ccccc2[N+](=O)[O-])c1 returned Yeast life ext 7, RAM inhibit 8.8* and Yeast growth inh -27.
For COc1ccc(CCNC(=O)CSc2cn(Cc3ccccc3)c3ccccc23)cc1OC the results were Yeast life ext 10, RAM inhibit 10* and Yeast growth inh -35.
`COc1ccc(C(=O)N/N=C/c2cc3ccccc3[nH]c2=S)cc1` gave Yeast life ext 6, RAM inhibit 9.5*, Phagocyt inh 0 and Yeast growth inh -67.
Screening CCOc1cc(N2CCOCC2)c(OCC)cc1NC(=O)c1ccc(OCc2c(C)noc2C)c(OC)c1 returned Yeast life ext 2, RAM inhibit 8.7*, Phagocyt inh -4 and Yeast growth inh -54.
`O=C(O)c1cc(-c2ccc(/C=C3/SC(=S)N(Cc4ccccc4)C3=O)o2)ccc1Cl` gave RAM inhibit 9.4*.
Screening O=C(CSc1ccc(Cl)cc1)N1CCN(c2ncc(C(F)(F)F)cc2Cl)CC1 returned Yeast life ext -5, RAM inhibit 11*, Phagocyt inh 0 and Yeast growth inh -54.
Screening COc1ccc(C)cc1NC(=O)CSc1nnc(COc2ccccc2)n1Cc1ccco1 returned Yeast life ext -4, RAM inhibit 9.5*, Phagocyt inh 0 and Yeast growth inh -13.
COCCn1c(SCC(=O)Nc2nnc(C)s2)nnc1-c1ccco1 was read as RAM inhibit 3.
For CN(C[C@H](Cc1ccccc1)N(C[C@H](Cc1ccccc1)N(CCc1cc(C(F)(F)F)cc(C(F)(F)F)c1)N=O)N=O)N=O the results were RAM inhibit 7.
On1c(-c2ccc(Cl)cc2)nc2ccccc21 was read as RAM inhibit 2.
For CC(=O)NCC(=O)OC(C(=O)c1ccccc1)c1ccc(Cl)cc1 (configuration not stated) the results were Yeast life ext 3, RAM inhibit 0, Phagocyt inh -2 and Yeast growth inh -66.
Screening COc1ccc(C)cc1NC(=O)CSc1nnc(COc2ccc(Cl)cc2)n1Cc1ccco1 returned Yeast life ext -9, RAM inhibit 9.7*, Phagocyt inh 0 and Yeast growth inh -28.
For Cc1cc(C)nc(NC(=NCCc2c[nH]c3ccccc23)NC(=O)c2ccco2)n1 the results were Yeast life ext -21, RAM inhibit 9.8*, Phagocyt inh 0 and Yeast growth inh -52.
O=C(COc1ccccc1)N1CCN=C1SCc1cccnc1 was read as Yeast life ext -16, RAM inhibit 1, Phagocyt inh -1 and Yeast growth inh 56*.
For NC(N)=NS(=O)(=O)c1ccc(NC(=S)NC(=O)c2ccc3c(c2)OCO3)cc1 the results were RAM inhibit 9.1*.
For COc1ccc(C(=O)N/N=C/c2sc3ccccc3c2O)cc1 the results were Yeast life ext -2, RAM inhibit 0, Phagocyt inh -6 and Yeast growth inh 85*.
For O=C(CSc1nnc(-c2ccccc2Cl)o1)Nc1ccc2c(c1)OCCO2 the results were RAM inhibit 5 and Yeast growth inh -19.
`COc1cc(/C=c2\sc3nc(-c4ccncc4)nn3c2=O)ccc1OC(C)=O` gave Yeast life ext 33*, RAM inhibit 1, Phagocyt inh -5 and Yeast growth inh -39.
